Most compounds without a hit are left out; they make up all but 1.2% or so of the library.
G6PDH CS – inhibits Leuconostoc G6PDH, flagging false hits in G6PDH-based assays | Purified L. mesenteroides G6PDH, diaphorase/resazurin coupled fluorescence, 45 min | inhibition, % at 5 µM | hit rate 0.12% among 200,000; in the data active = inhibition above about 50%
PfG6PD inh – PfG6PD (Plasmodium falciparum) enzyme inhibition; PfGluPho enzyme, NADPH resazurin-diaphorase fluorescence; inhibition, % at 20 µM; hit rate 0.78% among 350,000; AID 504690;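 active = inhibition reaching at least a set limit at 20 µM in the primary screen, cut at about 59% in these data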;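 note: 0% = DMSO wells with substrate and 100% = DMSO wells lacking glucose-6-phosphate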
Diaphorase inh – counter-screen for diaphorase-based assays: diaphorase inhibitors and chemical oxidizers; hit rate 0.69% among 190,000; inhibition, % at 20 µM; diaphorase resazurin-to-resorufin fluorescence, NADH, 16 min; bacterial (C. kluyveri) enzyme, not human;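 active = primary screen inhibition at 20 µM above a set limit, cut at about 50% in these data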;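 note: plate controls were DMSO with full reaction for no effect and wells lacking NADH for full effect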
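System: Diaphorase enzyme from Clostridium kluyveri | Amount: Enzyme working solution with 0.14 U/mL diaphorase | Benchmarks: No-NADH positive control and DMSO neutral control | Signal: Fluorescence of resorufin formed from resazurin, Ex 544/Em 590 nm | Schedule: 16-min room-temperature incubation before reading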
HKDC1 inhibitor – HKDC1 (human) hexokinase inhibition; AID 493160; Q2TB90; hit rate 0.16% among 340,000; recombinant HKDC1, G6PDH/diaphorase resazurin coupled fluorescence; inhibition, % at 20 µM;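 active = inhibition above about 35% when tested at 20 µM, limit read from the data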;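 note: plate controls were DMSO wells with enzyme for no effect and DMSO wells lacking enzyme for full effect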
Target sequence (Q2TB90 whole entry, looked up): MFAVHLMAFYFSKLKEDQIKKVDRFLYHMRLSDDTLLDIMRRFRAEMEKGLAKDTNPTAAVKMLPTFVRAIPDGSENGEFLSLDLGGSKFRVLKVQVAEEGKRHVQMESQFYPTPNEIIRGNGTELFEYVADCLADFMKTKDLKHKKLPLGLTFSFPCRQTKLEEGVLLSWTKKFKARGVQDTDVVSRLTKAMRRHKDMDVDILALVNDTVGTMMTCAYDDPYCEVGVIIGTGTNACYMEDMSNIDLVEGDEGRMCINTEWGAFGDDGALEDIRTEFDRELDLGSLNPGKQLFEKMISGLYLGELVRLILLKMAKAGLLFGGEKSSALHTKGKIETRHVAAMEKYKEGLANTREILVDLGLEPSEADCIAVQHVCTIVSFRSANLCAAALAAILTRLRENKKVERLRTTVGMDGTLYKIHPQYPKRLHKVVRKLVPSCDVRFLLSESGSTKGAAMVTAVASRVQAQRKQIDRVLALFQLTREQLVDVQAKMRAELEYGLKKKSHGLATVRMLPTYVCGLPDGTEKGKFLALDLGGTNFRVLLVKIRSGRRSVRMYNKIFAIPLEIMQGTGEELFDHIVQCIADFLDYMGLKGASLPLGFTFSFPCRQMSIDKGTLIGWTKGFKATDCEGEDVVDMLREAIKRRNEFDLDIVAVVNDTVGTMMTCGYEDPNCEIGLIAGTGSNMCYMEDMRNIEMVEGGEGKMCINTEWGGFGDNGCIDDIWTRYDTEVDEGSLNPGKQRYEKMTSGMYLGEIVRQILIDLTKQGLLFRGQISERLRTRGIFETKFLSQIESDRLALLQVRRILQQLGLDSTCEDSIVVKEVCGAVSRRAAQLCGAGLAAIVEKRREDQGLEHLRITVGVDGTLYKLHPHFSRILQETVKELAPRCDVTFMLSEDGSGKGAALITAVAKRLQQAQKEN
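Test system: recombinant HKDC1 (HK5) hexokinase enzyme, produced in-house / Doses: 20 µM test compound, 1% DMSO / Timing: 90 min, room temperature / Detection: G6PDH/diaphorase-coupled fluorescence, 1 mM NADP, 100 µM resazurin, 525/613 nm / Control set: DMSO wells with and without enzyme mix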
PfGluPho conf – confirmation of Plasmodium falciparum G6PD inhibitors. recombinant PfGluPho, NADPH-diaphorase-resazurin fluorescence. AID 504753. hit rate 34% among 2,400. shares compounds with PfG6PD inh. inhibition, % at 20 µM;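 active = inhibition of at least 50% at 20 µM in any single replicate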;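 note: 0% = DMSO with substrate and 100% = DMSO lacking glucose-6-phosphate substrate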
Diaph ctr 10uM – diaphorase inhibition or oxidation at 10 uM NADPH; shares compounds with PfG6PD inh; diaphorase-coupled resazurin reduction, fluorescence, NADPH 10 uM; inhibition, % at 20 µM; hit rate 39% among 820; AID 504862;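 active = average inhibition reaching 50% or more with the compound at 20 µM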;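 note: resorufin red fluorescence formed as diaphorase reduces resazurin using NADPH; 0% = DMSO with enzyme and 100% = DMSO without enzyme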
Diaphorase 30uM – inhibits diaphorase or oxidizes, flagging false PfG6PD hits | hit rate 29% among 820 | shares compounds with PfG6PD inh | Diaphorase/resazurin coupled assay, resorufin fluorescence, 30 uM NADPH | inhibition, % at 20 µM;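 active = inhibition averaging 50% or more, tested at 20 µM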;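 note: 0% = DMSO with enzyme and 100% = DMSO wells lacking diaphorase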
The depositor's hits bear a star; / = no result shown.

SMILES | G6PDH CS | PfG6PD inh | Diaphorase inh | HKDC1 inhibitor | PfGluPho conf | others
CC1=CC(=O)C(Sc2ccc(C)cc2)=CC1=O | / | 124* | / | / | 109* | Diaph ctr 10uM=90*;Diaphorase 30uM=64*
Oc1ccccc1N=Cc1c(O)ccc2ccccc12 | / | 7 | / | 10 | /
CC(SC(=S)N(C)Cc1cccs1)C(=O)O (centres undefined) | 2 | -18 | -4 | -12 | /
CC(=O)NCc1ccc(C(=O)CN2C(=O)NC3(CCCCC3C)C2=O)s1 (centres undefined) | / | 4 | / | -3 | /
O=C(CCN1C(=O)/C(=C\c2ccccc2)SC1=S)Nc1ccc(C(=O)O)cc1 | / | -24 | / | 10 | /
CC(C)c1nnc(NC(=O)c2sc3ccccc3c2Cl)s1 | 7 | 64* | 5 | -4 | 63* | Diaph ctr 10uM=39;Diaphorase 30uM=36
COCc1cc(C)nc2sc(C(=O)N3CCCC3)c(N)c12 | 1 | -1 | 20 | -8 | /
CC(=O)c1cccc(NC(=O)c2ccc(-c3ccccc3[N+](=O)[O-])o2)c1 | 9 | 61* | 23 | 7 | 22
O=C(C=Cc1ccccc1)Nc1ccccc1 | / | 27 | / | 1 | /
COc1cccc(CN2C(=NC(=O)CCC3CCCC3)SC3CS(=O)(=O)CC32)c1 (centres undefined) | / | 1 | / | -1 | /
c1ccc(COc2ncnc3c2ncn3CCCN2CCN(c3ccccn3)CC2)cc1 | / | 11 | / | -7 | /
S=c1[nH]c(-c2ccccc2)cn1/N=C/c1cccs1 | / | 63* | / | -2 | 27
O=C(CNC(=O)c1ccc(Br)cc1)NCC(=O)OCC(=O)c1ccc([N+](=O)[O-])cc1 | 8 | 67* | -10 | -10 | 57* | Diaph ctr 10uM=-5;Diaphorase 30uM=-8
O=[N+]([O-])c1ccc(Sc2cccc3cccnc23)c2cccnc12 | 23 | 94* | 59* | 7 | 53* | Diaph ctr 10uM=66*;Diaphorase 30uM=46
COc1ccc(N2CSC3=C(C#N)C(c4cc(OC)c(OC)cc4OC)CC(=O)N3C2)c(OC)c1 (centres undefined) | 44 | 102* | 66* | 13 | 74* | Diaph ctr 10uM=6;Diaphorase 30uM=7
Nc1ccc(S(N)(=O)=O)cc1N | / | 60* | / | 8 | 4
CC1=NOC(=O)/C1=C\c1ccc(-c2ccccc2Br)o1 | 2 | 95* | 28 | 35 | 51* | Diaph ctr 10uM=-5;Diaphorase 30uM=-2
O=c1c2ccccc2[nH]c(=S)n1CCCN1CCOCC1 | -2 | 7 | 25 | -2 | /
Cc1nnc(NC(=O)c2cccc(S(=O)(=O)N3CCCC3)c2)s1 | / | -6 | / | -3 | /
O=C(COC(=O)c1c(F)cccc1F)Nc1ccc2[nH]c(=O)[nH]c2c1 | 10 | 22 | 9 | 3 | /
COC(=O)CCCC1=CC2=CC(=O)C(C)(OC(=O)c3cccs3)C(=O)C2=CN1C1CC1 (centres undefined) | / | 62* | / | 15 | 6
Cc1ccc(SCCC(=O)N/N=C/c2ccccc2O)cc1 | -10 | 77* | 24 | -4 | 34
COc1ccc(NC(=O)c2nc3ccccc3s2)cc1 | -2 | 79* | -6 | 1 | 16
O=C(Cc1c[nH]c2ccccc12)NCC(=O)Nc1ccc(F)c(F)c1F | / | -4 | / | -4 | /
CCC(CO)[n+]1c(C)cc(/C=C2\Sc3ccccc3N2Cc2ccccc2)cc1C (centres undefined) | -30 | 74* | 16 | 5 | 54* | Diaph ctr 10uM=24;Diaphorase 30uM=31
SMILES | G6PDH CS | PfG6PD inh | Diaphorase inh | HKDC1 inhibitor | PfGluPho conf | others
CCOC(=O)c1sc(=S)n(-c2ccc(F)c(F)c2)c1N | 0 | 50 | -4 | -10 | /
Cc1ccccc1C(=O)NC1CCN(CC(=O)NC2CCCCC2)CC1 | / | -26 | / | -5 | /
Cc1ccc(-c2nn(-c3ccccc3)cc2/C=N/NC(=O)c2ccncc2)o1 | 4 | 60* | 16 | -9 | -27
O=C(O)c1ccc(-c2ccc(/C=N/Nc3ccc([N+](=O)[O-])cc3)o2)cc1 | / | 71* | / | 3 | 36
Cc1ccc(C(=O)COC(=O)CNC(=O)CNC(=O)c2ccc(C)cc2)cc1 | 15 | -5 | -6 | -7 | /
COc1cc(NC(=O)C2=COCCO2)c(OC)cc1Cl | / | -1 | / | -3 | /
CC(=O)Nc1ccc(S(=O)(=O)Oc2ccc3c(c2)C(C)=CC(C)(C)N3)cc1 | 12 | / | 27 | / | /

Source: PubChem BioAssay (Sanford-Burnham Center for Chemical Genomics)
